According to ChEMBL document CHEMBL4308843, “Identification of ABX-1431, a Selective Inhibitor of Monoacylglycerol Lipase and Clinical Candidate for Treatment of Neurological Disorders” (J Med Chem, 2018):
Calls of active or inactive are those of the source. The calls are words filed in the database; no cut-off is given here.

Key:
[1] = Stability in Sprague-Dawley rat plasma; type: ADME, cell-free
[2] = molecular target: Cytochrome P450 2C9 (Homo sapiens, UniProt P11712); assay: Inhibition of recombinant human CYP2C9; type: ADME
[3] = species on record: Canis lupus familiaris; assay: Inhibition of MGLL in dog brain membrane homogenates at 0.001 to 10 uM preincubated for 30 mins followed by FP-Rh addition after 30 mins by gel-based ABPP assay; type: cell membranes
Procedure, shortened: (§1)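 Brain membrane homogenates (1 mg/mL protein) were preincubated with 0.001-10 µM inhibitor or DMSO for 30 min at 37°C, then labelled with 1 µM FP-Rh for 30 min at 25°C. Reactions were quenched in SDS-PAGE loading buffer, run on 10% gels and scanned in-gel. MGLL band intensities were normalised to DMSO (100%).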

[4] = molecular target: T1, Monoglyceride lipase (Mus musculus) (UniProt O35678); assay: Inhibition of MGLL in mouse brain membrane homogenates at 0.001 to 10 uM preincubated for 30 mins followed by FP-Rh addition after 30 mins by gel-based ABPP assay; type: cell membranes; procedure, shortened: as §1
T1 sequence (whole entry): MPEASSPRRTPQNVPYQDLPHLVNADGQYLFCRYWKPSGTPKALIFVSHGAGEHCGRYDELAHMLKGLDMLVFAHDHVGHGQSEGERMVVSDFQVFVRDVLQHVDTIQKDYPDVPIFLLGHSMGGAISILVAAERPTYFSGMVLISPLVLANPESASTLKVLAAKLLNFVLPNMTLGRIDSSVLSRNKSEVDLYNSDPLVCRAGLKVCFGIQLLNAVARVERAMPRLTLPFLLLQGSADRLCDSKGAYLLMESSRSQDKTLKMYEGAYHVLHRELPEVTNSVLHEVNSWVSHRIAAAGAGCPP

[5] = molecular target: T2, Monoacylglycerol lipase ABHD6 (Mus musculus) (UniProt Q8R2Y0); assay: Inhibition of ABHD6 in mouse brain membrane homogenates at 0.001 to 10 uM preincubated for 30 mins followed by FP-Rh addition after 30 mins by gel-based ABPP assay; type: cell membranes
T2 sequence (whole entry): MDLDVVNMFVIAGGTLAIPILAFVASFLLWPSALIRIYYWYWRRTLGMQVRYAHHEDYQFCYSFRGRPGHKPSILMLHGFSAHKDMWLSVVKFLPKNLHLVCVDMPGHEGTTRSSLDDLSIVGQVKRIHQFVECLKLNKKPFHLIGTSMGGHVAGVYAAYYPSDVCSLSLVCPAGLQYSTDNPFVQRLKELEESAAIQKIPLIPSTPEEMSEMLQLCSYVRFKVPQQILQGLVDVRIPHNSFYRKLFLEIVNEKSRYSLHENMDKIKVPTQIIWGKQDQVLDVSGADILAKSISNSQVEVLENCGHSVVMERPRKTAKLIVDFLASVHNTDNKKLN

[6] = tested on: Rattus norvegicus; assay: Effect on spontaneous locomotor activity in Sprague-Dawley rat assessed as locomotor counts at 10 mg/kg, po monitored over 10 mins period; type: ADME, organism-based; conditions: in vivo
Procedure, shortened: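 Male Sprague Dawley rats (175–200 g) received vehicle (0.5% methylcellulose) or 10 mg/kg orally. Four hours later, spontaneous locomotor frequency was recorded for 10 min in a vibration-sensing Laboras cage system; n = 10 per group.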

[7] = tested on: Mus musculus; assay: In vivo inhibition of CES1c in po dosed ICR mouse brain measured 4 hrs post dose in presence of FP-Rh probe by gel-based ABPP assay; type: functional
Procedure, shortened: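 Male ICR mice, 6–12 weeks old, given single oral doses (0.5–32 mg/kg, n = 3) in PEG400:ethanol:PBS (7/2/1 v/v/v) at 5 mL/kg. Brains were removed 4 h later and one hemisphere processed for gel-based ABPP. Proteome was labeled with FP-Rh (1 µM, 30 min) and read by in-gel fluorescence relative to vehicle.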

[8] = Tmax in Beagle dog at 1 mg/kg, iv or 1 mg/kg, po by LC-MS analysis; type: ADME, organism-based, Canis lupus familiaris; conditions: in vivo
Procedure, shortened: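 Male beagle dogs (n = 3 per route), 10–12 months old, were dosed at 1 mg/kg iv or po in PEG400/ethanol/PBS (7/2/1), fasted overnight to 2 h post-dose. Peripheral venous blood was sampled to 24 h into K2EDTA and plasma frozen at −80 °C. Plasma was quantified by HPLC-MS/MS, with noncompartmental analysis.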

[9] = tested on: Mus musculus; assay: In vivo inhibition of MGLL in po dosed ICR mouse brain measured 4 hrs post dose in presence of FP-Rh probe by gel-based ABPP assay; type: functional
Procedure, shortened: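 Male ICR mice, 6–12 weeks old, single oral gavage 0.5–32 mg/kg in PEG400:ethanol:PBS (7/2/1), 5 mL/kg, n = 3. Killed at 4 h; one brain hemisphere for gel-based ABPP with FP-Rh (MGLL band quantified), the other for 2-AG by LC-MS/MS.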

[10] = tested on: Rattus norvegicus; assay: In vivo inhibition of MGLL in po dosed Sprague-Dawley rat brain assessed as increase in 2-AG measured at 4 hrs post dose by LC-MS/MS analysis; type: functional, organism-based
Procedure, shortened: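 Male Sprague Dawley rats, 6–12 weeks old, single oral doses 0.03–10 mg/kg in 0.5% methylcellulose, 5 mL/kg. Killed 4 h post-dose; forebrain section (~100–200 mg) from one hemisphere analysed for 2-AG by LC-MS/MS.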

[11] = tested on: Mus musculus; assay: In-vivo inhibition of MGLL in ICR mouse brain assessed as target engagement at 5 mg/kg, po measured 4 hrs post dose by gel-based ABPP assay relative to control; type: functional; parameters: scale not given: the % may be the effect or the level left
Procedure, shortened: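 Mice received a single 5 mg/kg oral gavage dose. Whole brains were collected 4 h post-dose and target engagement was read by gel-based ABPP with FP-Rh probe.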

[12] = tested on: Mus musculus; assay: In vivo inhibition of ABHD6 in ICR mouse brain at 25 mg/kg, po measured at 4 hrs post dose in presence of FP-Rh probe by gel-based ABPP assay; type: functional, organism-based
[13] = molecular target: T3, Monoacylglycerol lipase ABHD6 (Rattus norvegicus) (UniProt Q5XI64); assay: Inhibition of ABHD6 in rat brain membrane homogenates at 0.001 to 10 uM preincubated for 30 mins followed by FP-Rh addition after 30 mins by gel-based ABPP assay; type: cell membranes
T3 sequence (whole entry): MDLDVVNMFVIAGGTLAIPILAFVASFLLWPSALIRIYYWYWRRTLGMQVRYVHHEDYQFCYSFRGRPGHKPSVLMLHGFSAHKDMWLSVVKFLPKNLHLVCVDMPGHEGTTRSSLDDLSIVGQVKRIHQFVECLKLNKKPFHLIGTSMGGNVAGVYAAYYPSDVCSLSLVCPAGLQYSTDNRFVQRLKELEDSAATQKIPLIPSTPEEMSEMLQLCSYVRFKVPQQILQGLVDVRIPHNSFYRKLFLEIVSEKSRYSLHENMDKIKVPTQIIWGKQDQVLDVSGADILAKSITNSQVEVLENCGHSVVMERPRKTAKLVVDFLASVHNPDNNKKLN

[14] = tested on: Rattus norvegicus; assay: Antinociceptive activity in po dosed Sprague-Dawley rat brain assessed as inhibition of ABHD6 activity measured after 4 hrs post dose in presence of FP-Rh probe by gel-based ABPP assay; type: functional
Procedure, shortened: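 Male Sprague Dawley rats, 6–12 weeks old, given single oral doses (0.03–10 mg/kg) in 0.5% methylcellulose at 5 mL/kg. Brains were taken 4 h post-dose and forebrain sections excised from one hemisphere. Brain proteome was labeled with FP-Rh (1 µM, 30 min) and analyzed by SDS-PAGE with in-gel fluorescence. Band intensity was normalized to vehicle.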

Sequence of Cytochrome P450 2C9 (P11712 whole entry): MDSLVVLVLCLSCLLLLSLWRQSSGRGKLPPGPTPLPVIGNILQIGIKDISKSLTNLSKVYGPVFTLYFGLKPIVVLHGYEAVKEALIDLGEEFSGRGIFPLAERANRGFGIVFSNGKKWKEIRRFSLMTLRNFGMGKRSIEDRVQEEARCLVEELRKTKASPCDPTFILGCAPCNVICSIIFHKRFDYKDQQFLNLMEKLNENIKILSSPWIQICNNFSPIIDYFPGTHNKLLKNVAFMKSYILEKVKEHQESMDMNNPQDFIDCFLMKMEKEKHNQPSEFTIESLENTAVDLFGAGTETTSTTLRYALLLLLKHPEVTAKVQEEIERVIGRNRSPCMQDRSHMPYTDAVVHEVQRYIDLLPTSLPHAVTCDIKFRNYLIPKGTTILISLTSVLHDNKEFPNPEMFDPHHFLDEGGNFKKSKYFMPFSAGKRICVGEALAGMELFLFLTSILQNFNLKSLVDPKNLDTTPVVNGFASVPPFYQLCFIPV

O=C(OC(C(F)(F)F)C(F)(F)F)N1CCN(Cc2ccc(C(F)(F)F)cc2N2CCCC2)CC1 [ELCUBRAGISTAT]
Stability [1]: Unstable
IC50 [2]: > 50 µM
inhibition [3]: Active
inhibition [4]: Active
inhibition [5]: Active
Activity [6]: Non-Toxic
ED50 [7]: 32 mg/kg
Tmax [8]: 1 h
ED50 [9]: 1.4 mg/kg
inhibition [9]: Dose-dependent effect
inhibition [10]: Dose-dependent effect
Activity [11]: 100%
inhibition [12]: Active
inhibition [13]: Active
ED50 [14]: 2.9 mg/kg
